Source: ChEMBL document CHEMBL1150837, “New sesquiterpene derivatives from the sponge Dysidea species with a selective inhibitor profile against human phospholipase A2 and other leukocyte functions” (J Nat Prod, 2001)
The source made the active and inactive calls. The rule behind the calls is not given here.

Columns and labels:
[1] = biological target: Acidic phospholipase A2 2 (Naja naja) (UniProt P15445); experiment: Inhibition of Naja naja venom group 1 secretory phospholipase A2 at 10 uM by liquid scintillation counting
How it was run: (§1)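 Enzyme diluted in 100 mM Tris-HCl, 1 mM CaCl2, pH 7.5, preincubated 5 min at 37 °C with compound or vehicle. Substrate was autoclaved E. coli CECT 101 membranes labelled with [3H]oleic acid. Reaction ran 15 min, stopped with ice-cold BSA (0.07% w/v final), spun 1200g 10 min at 4 °C, supernatant counted. IC50 from ≥4 concentrations; mean ± SEM, n = 6.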

[2] = biological target: T1, Cytosolic phospholipase A2 (Mus musculus) (UniProt P47713); experiment: Inhibition of group 4 cytosolic phospholipase A2 in mouse RAW264.7 cells at 10 uM; format: cell-based
T1 sequence (whole entry): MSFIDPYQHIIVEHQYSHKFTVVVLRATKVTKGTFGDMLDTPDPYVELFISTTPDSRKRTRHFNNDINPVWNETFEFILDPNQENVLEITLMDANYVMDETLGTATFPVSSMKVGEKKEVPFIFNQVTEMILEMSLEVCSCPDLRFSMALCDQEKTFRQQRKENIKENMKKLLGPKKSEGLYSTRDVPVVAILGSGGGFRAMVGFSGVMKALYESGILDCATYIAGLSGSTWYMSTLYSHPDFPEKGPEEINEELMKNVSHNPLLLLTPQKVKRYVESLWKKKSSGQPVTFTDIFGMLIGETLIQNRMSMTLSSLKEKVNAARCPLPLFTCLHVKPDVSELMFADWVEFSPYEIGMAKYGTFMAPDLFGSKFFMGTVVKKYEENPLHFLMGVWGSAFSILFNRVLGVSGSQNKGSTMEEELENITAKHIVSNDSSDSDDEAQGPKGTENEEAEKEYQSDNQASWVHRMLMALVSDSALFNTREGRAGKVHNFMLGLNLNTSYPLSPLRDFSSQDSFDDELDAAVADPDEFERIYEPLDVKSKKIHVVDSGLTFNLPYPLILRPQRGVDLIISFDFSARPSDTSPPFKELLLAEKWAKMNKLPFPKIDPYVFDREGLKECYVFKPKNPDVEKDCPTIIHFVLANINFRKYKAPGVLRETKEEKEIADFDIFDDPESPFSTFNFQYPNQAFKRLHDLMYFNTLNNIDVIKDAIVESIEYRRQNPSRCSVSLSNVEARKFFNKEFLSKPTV
How it was run: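 Enzyme was the cytosolic fraction of RAW 264.7 macrophages. Substrate 1-palmitoyl-2-[14C]arachidonyl-sn-glycero-3-phosphocholine. Compound added in methanol (<1% final) just before the enzyme. Incubation 60 min at 37 °C, stopped with isopropanol-heptane-H2SO4. Released arachidonate extracted into hexane, cleaned on silica gel and counted. Mean ± SEM, n = 6.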

[3] = biological target: Phospholipase A2, major isoenzyme (Sus scrofa) (UniProt P00592); experiment: Inhibition of pig pancreatic group 1 secretory phospholipase A2 at 10 uM by liquid scintillation counting
How it was run: (§2)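 Substrate was E. coli CECT 101 membranes labelled with [3H]oleic acid and autoclaved. Enzyme in 100 mM Tris-HCl/1 mM CaCl2, pH 7.5, was preincubated 5 min at 37 °C with compound or vehicle, then incubated 15 min with membranes. The reaction was stopped with ice-cold BSA (final 0.07%) and centrifuged, and supernatant radioactivity was counted. IC50 from ≥4 concentrations; n = 6.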

[4] = biological target: Phospholipase A2, major isoenzyme (Sus scrofa, UniProt P00592); experiment: Inhibition of pig pancreatic group 1 secretory phospholipase A2 by liquid scintillation counting; how it was run: as §2
[5] = biological target: T2, Phospholipase A2, membrane associated (Homo sapiens) (UniProt P14555); experiment: Inhibition of human synovial recombinant group 2 secretory phospholipase A2 at 10 uM by liquid scintillation counting; how it was run: as §2
T2 sequence (whole entry): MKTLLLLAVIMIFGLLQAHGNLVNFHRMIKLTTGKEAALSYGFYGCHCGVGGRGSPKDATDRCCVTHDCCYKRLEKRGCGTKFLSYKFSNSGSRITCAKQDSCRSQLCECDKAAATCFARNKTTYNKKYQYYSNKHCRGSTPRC

[6] = biological target: T3, Phospholipase A2, membrane associated (Homo sapiens, UniProt P14555); experiment: Inhibition of human synovial recombinant group 2 secretory phospholipase A2 by liquid scintillation counting; how it was run: as §2
T3 sequence (P14555 whole entry): T2 sequence (whole entry)

[7] = biological target: T4, Phospholipase A2 (Apis mellifera) (UniProt P00630); experiment: Inhibition of bee venom group 3 secretory phospholipase A2 at 10 uM by liquid scintillation counting; how it was run: as §1
T4 sequence (whole entry): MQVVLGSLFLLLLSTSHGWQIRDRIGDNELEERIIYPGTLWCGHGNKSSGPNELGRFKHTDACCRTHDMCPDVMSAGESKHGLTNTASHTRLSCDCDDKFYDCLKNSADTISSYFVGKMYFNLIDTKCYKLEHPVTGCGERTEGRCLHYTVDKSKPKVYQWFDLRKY

[8] = biological target: T5, Phospholipase A2 (Apis mellifera, UniProt P00630); experiment: Inhibition of bee venom group 3 secretory phospholipase A2 by liquid scintillation counting; how it was run: as §1
T5 sequence (P00630 whole entry): T4 sequence (whole entry)

[9] = biological target: T1, Cytosolic phospholipase A2 (Mus musculus); experiment: Inhibition of group 4 cytosolic phospholipase A2 in mouse RAW264.7 cells; format: cell-based
How it was run: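 Enzyme source was cytosolic fractions of RAW 264.7 cells. Substrate was 1-palmitoyl-2-[14C]arachidonyl-PC (2 × 10^6 cpm). Compounds were added in methanol (final <1%) just before the enzyme. After 60 min at 37 °C, the reaction was stopped with isopropanol/heptane/0.5 M H2SO4 and extracted into hexane with silica gel. Released arachidonate was counted.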

[10] = Cytotoxicity against human neutrophils assessed as inhibition of cell viability at 10 uM after 16 to 40 hrs by MTT assay; format: cell-based, Neutrophil; conditions: read-out: INH
How it was run: (§3)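 Cytotoxicity measured on purified human neutrophils as mitochondrial-dependent reduction of MTT to formazan; compounds tested up to 10 µM, reported as % inhibition of viability. Mean ± SEM, n = 6.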

[11] = tested on: Neutrophil; experiment: Inhibition of TPA-induced chemiluminescence response in human neutrophils at 10 uM after 7 mins; format: functional
How it was run: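 Neutrophils (2.5 × 10^6/mL) mixed with luminol (40 µM) and stimulated with 1 µM TPA; chemiluminescence read at 7 min, the time of maximal production. % inhibition at 10 µM; mean ± SEM, n = 6.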

[12] = tested on: Neutrophil; experiment: Inhibition of cytochalasin B and fMLP-stimulated human neutrophil degranulation assessed as inhibition of elastase release at 10 uM preincubated for 5 mins before cytochalasin B and fMLP challenge measured after 20 mins by microtiter plate assay; format: functional
How it was run: (§4)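 Neutrophils (2.5 × 10^6/mL) preincubated 5 min with compound or vehicle, then stimulated 10 min at 37 °C with cytochalasin B (10 µM) + FMLP (10 nM). Supernatants incubated 20 min at 37 °C with Boc-L-alanine p-nitrophenyl ester (200 µM); p-nitrophenol read at 414 nm. IC50 from ≥4 concentrations, n = 6.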

[13] = tested on: Neutrophil; experiment: Inhibition of cytochalasin B and fMLP-stimulated human neutrophil degranulation assessed as inhibition of elastase release preincubated for 5 mins before cytochalasin B and fMLP challenge measured after 20 mins by microtiter plate assay; format: functional, cell-based; how it was run: as §4
[14] = Cytotoxicity against human neutrophils up to 10 uM after 16 to 40 hrs by MTT assay; format: cell-based; conditions: neutrophil; how it was run: as §3
[15] = Homo sapiens, Neutrophil, read-out: IC50

Sequence of Acidic phospholipase A2 2 (Naja naja) (P15445 whole entry): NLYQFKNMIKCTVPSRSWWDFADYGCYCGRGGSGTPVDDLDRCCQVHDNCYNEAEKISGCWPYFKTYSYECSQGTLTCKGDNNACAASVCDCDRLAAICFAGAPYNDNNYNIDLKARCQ
Sequence of Phospholipase A2, major isoenzyme (Sus scrofa) (P00592 23-146 limits assumed): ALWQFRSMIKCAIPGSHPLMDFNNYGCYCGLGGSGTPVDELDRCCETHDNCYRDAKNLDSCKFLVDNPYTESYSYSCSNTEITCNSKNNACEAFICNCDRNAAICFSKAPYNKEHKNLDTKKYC
Sequence of Phospholipase A2, major isoenzyme (P00592 whole entry): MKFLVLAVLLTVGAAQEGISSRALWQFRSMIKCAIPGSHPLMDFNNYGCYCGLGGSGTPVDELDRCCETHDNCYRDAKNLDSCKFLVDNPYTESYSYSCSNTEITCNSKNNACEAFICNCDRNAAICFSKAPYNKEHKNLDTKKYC

CC1=C(CC/C(C)=C/CCC2=CC[C@H](C3=CC(=O)O[C@H]3O)O[C@H]2O)C(C)(C)CCC1
inhibition [1]: 17% | inhibition [2]: 44.6%

COC1=CC(=O)C(O)=C(C[C@@]2(C)CC[C@]3(C)C(C)=CCC[C@H]3[C@H]2C)C1=O [BOLINAQUINONE]
inhibition [1]: 26% | inhibition [3]: 86.4% | IC50 [4]: 400 nM | inhibition [5]: 100% | IC50 [6]: 200 nM | inhibition [7]: 99.1% | IC50 [8]: 100 nM | inhibition [9]: inactive | cytotoxicity at 10 µM [10]: 14% | inhibition at 10 µM [11]: 40.1% | inhibition at 10 µM [12]: 68.1% | IC50 [13, 15]: 5200 nM

COC(=O)[C@]1(O)C=C(OC)C(=O)[C@@H]1C[C@@]1(C)CC[C@]2(C)C(C)=CCC[C@H]2[C@H]1C [DYSIDENONE A]
inhibition [9]: inactive | Activity [14]: Non-toxic

COC(=O)[C@@]1(O)C=C(OC)C(=O)[C@H]1C[C@@]1(C)CC[C@]2(C)C(C)=CCC[C@H]2[C@H]1C [DYSIDENONE B]
inhibition [9]: inactive | Activity [14]: Non-toxic

CC1=CCC[C@H]2[C@@H](C)[C@@](C)(CC3=C(O)C(=O)C=C(NCCS(=O)(=O)O)C3=O)CC[C@]12C [DYSIDINE]
inhibition [1]: 0.7% | inhibition [3]: 1.2% | inhibition [5]: 73.8% | IC50 [6]: 2000 nM | inhibition [7]: 33.4% | inhibition [9]: inactive | Activity [14]: Non-toxic | cytotoxicity at 10 µM [10]: 0.3% | inhibition at 10 µM [11]: 44.4% | inhibition at 10 µM [12]: 90.7% | IC50 [13, 15]: 1300 nM | IC50 ([13]; neutrophil): Dose-dependent effect
